According to ChEMBL document CHEMBL1121966, “(2R*,3S*)-1-[125I]Iodo-2,3-bis(4-hydroxyphenyl)pentane ([125I]iodonorhexestrol) and (2R*,3S*)-1-[77Br]Bromo-2,3-bis(4-hydroxyphenyl)pentane ([77Br]bromonorhexestrol), two gamma-emitting estrogens that show receptor-mediated uptake by target tissues in vivo” (1982):

Key:
[1] = Solvolytic stability of compound was measured relative to p-hydroxyphenethyl bromide; assay type: functional, Rattus norvegicus
Rattus norvegicus [2] = species on record: Rattus norvegicus; assay: Percent injected dose per gram kidney at 1 hr; assay type: functional
Outline: (§1)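 Immature (25-day, ca. 50 g) Sprague-Dawley female rats received an iv injection (jugular or tail vein) of HPLC-purified tracer in ethanol plus 0.9% NaCl/rat serum 1:1. Doses were 2 μCi [125I]iodo tracer (≤15 pmol), or 2 μCi [77Br]bromo tracer (≤1.25 pmol) with 2 μCi 16α-[125I]iodoestradiol. Animals were killed at 1 h; blood and tissues were weighed and γ-counted. Blocking: coinjected unlabeled estradiol, 9 μg (iodo) or 18 μg (bromo). Mean ± SD.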

Rattus norvegicus [3] = species on record: Rattus norvegicus; assay: Percent injected dose per gram kidney at 1 hr with unlabeled estradiol; assay type: functional; outline: as §1
Rattus norvegicus [4] = species on record: Rattus norvegicus; assay: Percent injected dose per gram liver at 1 hr; assay type: functional
Outline: (§2)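 Immature (25 day) female Sprague-Dawley rats (ca. 50 g) were dosed iv (jugular or tail vein) in ethanol plus 0.9% NaCl/rat serum (1:1). Doses were 2 μCi of [125I]iodonorhexestrol (≤15 pmol/dose), or 2 μCi each of [77Br]bromonorhexestrol (≤1.25 pmol/dose) and 16α-[125I]iodoestradiol (2 pmol/dose). Rats were killed at 1, 3 or 6 h; blood and tissues were weighed and γ-counted. Thyroid weight assumed 0.005 g/100 g body weight. Mean ± SD.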

Rattus norvegicus [5] = species on record: Rattus norvegicus; assay: Percent injected dose per gram liver at 1 hr with unlabeled estradiol; assay type: functional
Outline: (§3)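 Same iv biodistribution in immature female rats, killed at 1 h, with unlabeled estradiol coinjected to block receptor uptake: 9 μg with [125I]iodonorhexestrol (3 rats), 18 μg with the [77Br]bromonorhexestrol/16α-[125I]iodoestradiol pair (5 rats). Tissue and blood radioactivity were counted as % injected dose/g and tissue-to-blood ratio.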

Rattus norvegicus [6] = species on record: Rattus norvegicus; assay: Percent injected dose per gram lung at 1 hr; assay type: functional; outline: as §2
Rattus norvegicus [7] = species on record: Rattus norvegicus; assay: Percent injected dose per gram lung at 1 hr with unlabeled estradiol; assay type: functional; outline: as §3
Rattus norvegicus [8] = species on record: Rattus norvegicus; assay: Percent injected dose per gram spleen at 1 hr; assay type: functional; outline: as §2
Rattus norvegicus [9] = species on record: Rattus norvegicus; assay: Percent injected dose per gram spleen at 1 hr with unlabeled estradiol; assay type: functional; outline: as §3
Rattus norvegicus [10] = species on record: Rattus norvegicus; assay: Percent injected dose per gram thyroid at 1 hr; assay type: functional, Thyroid gland; outline: as §2
Rattus norvegicus [11] = species on record: Rattus norvegicus; assay: Percent injected dose per gram thyroid at 1 hr with unlabeled estradiol; assay type: functional, Thyroid gland; outline: as §3
Rattus norvegicus [12] = species on record: Rattus norvegicus; assay: Percent injected dose per gram Uterus at 1 hr with unlabeled estradiol.; assay type: functional; outline: as §1
Rattus norvegicus [13] = species on record: Rattus norvegicus; assay: Percent injected dose per gram blood at 1 hr; assay type: functional; outline: as §1
Rattus norvegicus [14] = species on record: Rattus norvegicus; assay: Percent injected dose per gram blood at 1 hr with unlabeled estradiol; assay type: functional; outline: as §1
Rattus norvegicus [15] = species on record: Rattus norvegicus; assay: Percent injected dose per gram esophagus at 1 hr; assay type: functional; outline: as §1
Rattus norvegicus [16] = species on record: Rattus norvegicus; assay: Percent injected dose per gram esophagus at 1 hr with unlabeled estradiol; assay type: functional; outline: as §1
Rattus norvegicus [17] = species on record: Rattus norvegicus; assay: Percent injected dose per gram Muscle at 1 hr with unlabeled estradiol; assay type: functional; outline: as §1
Rattus norvegicus [18] = species on record: Rattus norvegicus; assay: Percent injected dose per gram Ovaries at 1 hr; assay type: functional; outline: as §1
Rattus norvegicus [19] = species on record: Rattus norvegicus; assay: Percent injected dose per gram Ovaries at 1 hr with unlabeled estradiol; assay type: functional; outline: as §1
Rattus norvegicus [20] = species on record: Rattus norvegicus; assay: Percent injected dose per gram Uterus at 1 hr; assay type: functional; outline: as §1
[21] = Ovary/blood distribution ratio was determined in immature female rats at 1 hr; assay type: functional; outline: as §1
[22] = Ovary/blood distribution ratio was determined in immature female rats at 1 hr with unlabeled estradiol; assay type: functional; outline: as §1
[23] = Spleen/blood distribution ratio was determined immature female rats at 1 hr; assay type: functional; outline: as §2
[24] = Esophagus/blood distribution ratio was determined in immature female rats at 1 hr with unlabeled estradiol; assay type: functional; outline: as §1
[25] = Muscle/blood distribution ratio was determined immature female rats at 1 hr with unlabeled estradiol; assay type: functional; outline: as §1
[26] = Liver/blood distribution ratio was determined in immature female rats at 1 hr; assay type: functional; outline: as §1
[27] = Liver/blood distribution ratio was determined in immature female rats at 1 hr with unlabeled estradiol; assay type: functional; outline: as §1
[28] = Lung/blood distribution ratio was determined in immature female rats at 1 hr; assay type: functional; outline: as §1
[29] = Spleen/blood distribution ratio was determined in immature female rats at 1 hr with unlabeled estradiol; assay type: functional
[30] = Kidney/blood distribution ratio was determined in immature female rats at 1 hr; assay type: functional; outline: as §1
[31] = Kidney/blood distribution ratio was determined in immature female rats at 1 hr with unlabeled estradiol; assay type: functional; outline: as §1
[32] = Tissue/blood distribution ratio was measured in immature female rats at 1 hr; assay type: functional; outline: as §2
[33] = Tissue/blood distribution ratio was measured in immature female rats at 1h, unlabeled estradiol (18 microg) coinjected; assay type: functional
Outline: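 Immature female rats given iv [77Br]bromonorhexestrol with 16α-[125I]iodoestradiol (2 μCi each) plus 18 μg unlabeled estradiol coinjected; killed at 1 h. Tissue and blood were weighed and counted, and tissue-to-blood radioactivity ratios were computed; 5 animals, mean ± SD.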

[34] = Thyroid/blood distribution ratio was determined in immature female rats at 1 hr; assay type: functional; outline: as §2
[35] = Thyroid/blood distribution ratio was determined in immature female rats at 1 hr with unlabeled estradiol; assay type: functional; outline: as §3
[36] = Uterus/blood distribution ratio was measured in immature female rats at 1 hr; assay type: functional; outline: as §2
[37] = Uterus/blood distribution of compound was measured in immature female rats at 1 hr with unlabeled estradiol; assay type: functional; outline: as §3
Rattus norvegicus [38] = species on record: Rattus norvegicus; assay: Percent injected dose per gram Muscle at 1 hr; assay type: functional; outline: as §1
[39] = Lung/blood distribution ratio was determined in immature female rats at 1 hr with unlabeled estradiol; assay type: functional; outline: as §1
[40] = Esophagus/blood distribution ratio was determined in immature female rats at 1 hr; assay type: functional; outline: as §1

Q: Which 1/krel [1] does the source give for `CC[C@H](c1ccc(O)cc1)[C@@H](CI)c1ccc(O)cc1` here?
A: The 1/krel was 0.71.

Q: And the Injected dose (Rattus norvegicus [2])?
A: The Injected dose was 1.8%.

Q: What about the Injected dose (Rattus norvegicus [3]) of the same molecule?
A: The Injected dose was 1.9%.

Q: What about the Injected dose (Rattus norvegicus [4]) of the same molecule?
A: The Injected dose was 2%.

Q: What about the Injected dose (Rattus norvegicus [5]) of the same molecule?
A: Its Injected dose is 2.5%.

Q: And the Injected dose (Rattus norvegicus [6])?
A: The Injected dose was 1.4%.

Q: What about the Injected dose (Rattus norvegicus [7]) of the same molecule?
A: Its Injected dose is 1.8%.

Q: And the Injected dose (Rattus norvegicus [8])?
A: The Injected dose was 1.2%.

Q: And the Injected dose (Rattus norvegicus [9])?
A: Its Injected dose is 1.3%.

Q: What about the Injected dose (Rattus norvegicus [10]) of the same molecule?
A: The Injected dose was 619%.

Q: And the Injected dose (Rattus norvegicus [11])?
A: Its Injected dose is 474.5%.

Q: What about the Injected dose (Rattus norvegicus [12]) of the same molecule?
A: Its Injected dose is 4.9%.

Q: What about the Injected dose (Rattus norvegicus [13]) of the same molecule?
A: The Injected dose was 1.3%.

Q: What about the Injected dose (Rattus norvegicus [14]) of the same molecule?
A: Its Injected dose is 1.5%.

Q: And the Injected dose (Rattus norvegicus [15])?
A: Its Injected dose is 8.3%.

Q: What about the Injected dose (Rattus norvegicus [16]) of the same molecule?
A: Its Injected dose is 5.4%.

Q: And the Injected dose (Rattus norvegicus [17])?
A: Its Injected dose is 2.7%.

Q: And the Injected dose (Rattus norvegicus [18])?
A: The Injected dose was 4.8%.

Q: And the Injected dose (Rattus norvegicus [19])?
A: The Injected dose was 4.9%.

Q: And the Injected dose (Rattus norvegicus [20])?
A: Its Injected dose is 15.7%.

Q: What about the Ratio [21] of the same molecule?
A: Its Ratio is 3.7.

Q: And the Ratio [22]?
A: Its Ratio is 3.2.

Q: What about the Ratio [23] of the same molecule?
A: Its Ratio is 0.9.

Q: And the Ratio [24]?
A: Its Ratio is 3.6.

Q: And the Ratio [25]?
A: Its Ratio is 1.9.

Q: And the Ratio [26]?
A: The Ratio was 1.

Q: And the Ratio [27]?
A: Its Ratio is 1.6.

Q: And the Ratio [28]?
A: Its Ratio is 1.1.

Q: And the Ratio [29]?
A: The Ratio was 0.9.

Q: And the Ratio [30]?
A: The Ratio was 1.4.

Q: What about the Ratio [31] of the same molecule?
A: Its Ratio is 1.2.

Q: And the Ratio [32]?
A: Its Ratio is 1.

Q: What about the Ratio [33] of the same molecule?
A: The Ratio was 1.

Q: And the Ratio [34]?
A: The Ratio was 494.8.

Q: And the Ratio [35]?
A: Its Ratio is 278.4.

Q: What about the Ratio [36] of the same molecule?
A: The Ratio was 11.3.

Q: What about the Ratio [37] of the same molecule?
A: Its Ratio is 3.3.

Q: And the Injected dose (Rattus norvegicus [38])?
A: The Injected dose was 1.6%.

Q: And the Ratio [39]?
A: Its Ratio is 1.2.

Q: And the Ratio [40]?
A: Its Ratio is 6.3.

Q: For `Oc1ccc(CCBr)cc1`, which 1/krel [1] is on record?
A: Its 1/krel is 1.
